Laboratory results as given in ChEMBL document CHEMBL4346672, “Antimicrobial and KPC/AmpC inhibitory activity of functionalized benzosiloxaboroles” (Eur J Med Chem, 2019).
In brackets after ≈: the same amount, converted by molar mass. Activity calls are given as the source filed them. No cut-off for these calls is given here.

Key:
Pseudomonas aeruginosa [1] = assay: Antibacterial activity against Pseudomonas aeruginosa ATCC 27853 assessed as fold reduction of MIC in presence of efflux pump inhibitor PAbetaN incubated for 18 hrs microdilution method; assay type: functional
How it was run: (§1)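 MICs determined with and without PAβN at 50 mg/L in Mueller-Hinton broth containing 1 mM MgSO₄. 2-fold serial dilutions per CLSI. Fold change taken from the paired MICs after 35 °C, 18 h.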

Escherichia coli [2] = assay: Antibacterial activity against Escherichia coli ATCC 25922 assessed as diameter of zone inhibition measured after 18 hrs by CLSI disc diffusion method; assay type: functional
How it was run: (§2)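 Disc diffusion on Mueller-Hinton II agar. Compounds dissolved in DMSO. Strains stored at -80 °C and subcultured twice on tryptic soy agar before testing. Inhibition zones read after 35 °C, 18 h.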

Staphylococcus aureus [3] = assay: Antibacterial activity against Staphylococcus aureus ATCC 6538P assessed as diameter of zone inhibition measured after 18 hrs by CLSI disc diffusion method; assay type: functional; how it was run: as §2
Acinetobacter baumannii [4] = assay: Antibacterial activity against Acinetobacter baumannii ATCC 19606 assessed as diameter of zone inhibition measured after 18 hrs by CLSI disc diffusion method; assay type: functional; how it was run: as §2
Burkholderia cepacia [5] = assay: Antibacterial activity against Burkholderia cepacia ATCC 25416 assessed as diameter of zone inhibition measured after 18 hrs by CLSI disc diffusion method; assay type: functional; how it was run: as §2
Escherichia coli [6] = assay: Antibacterial activity against Escherichia coli ATCC 25922 assessed as fold reduction of MIC in presence of efflux pump inhibitor PAbetaN incubated for 18 hrs by CLSI broth microdilution method; assay type: functional; how it was run: as §1
[7] = system: Staphylococcus epidermidis; assay: Antibacterial activity against Staphylococcus epidermidis ATCC 12228 assessed as diameter of zone inhibition measured after 18 hrs by CLSI disc diffusion method; assay type: functional; how it was run: as §2
Klebsiella pneumoniae [8] = assay: Antibacterial activity against Klebsiella pneumoniae ATCC 13883 assessed as fold reduction of MIC in presence of efflux pump inhibitor PAbetaN incubated for 18 hrs by broth microdilution method; assay type: functional; how it was run: as §1
Proteus mirabilis = assay: Antibacterial activity against Proteus mirabilis ATCC 12453 assessed as fold reduction of MIC in presence of efflux pump inhibitor PAbetaN incubated for 18 hrs by broth microdilution method; assay type: functional; how it was run: as §1
Enterococcus faecium [9] = assay: Antibacterial activity against Enterococcus faecium ATCC 6057 measured after 18 hrs by CLSI broth dilution method; assay type: functional; settings: ATCC 6057, 18 h
How it was run: (§3)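 Broth MIC in Mueller-Hinton II broth following CLSI, compounds dissolved in DMSO. Strains subcultured twice on tryptic soy agar before testing. Growth read after 35 °C, 18 h.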

Saccharomyces cerevisiae = assay: Antifungal activity against Saccharomyces cerevisiae ATCC 9763 diameter of zone inhibition incubated for 24 hrs by CLSI disc diffusion method; assay type: functional
How it was run: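 Disc-diffusion run on Mueller-Hinton II agar with 2% glucose and 0.5 mg/L methylene blue, using compounds in DMSO. Yeast was precultured on Sabouraud dextrose agar (24–48 h, 30 °C). Zones read after 24 h at 35 °C.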

Candida tropicalis = assay: Antifungal activity against Candida tropicalis IBA 171 assessed as diameter of zone inhibition incubated for 24 hrs by CLSI disc diffusion method; assay type: functional
How it was run: (§4)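 Yeast disc diffusion on Mueller-Hinton agar supplemented with 2% glucose and 0.5 mg/L methylene blue. Compounds in DMSO. Yeasts subcultured on Sabouraud dextrose agar before testing. Zones read after 35 °C, 24 h.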

Pseudomonas aeruginosa [10] = assay: Antibacterial activity against Pseudomonas aeruginosa ATCC 27853 measured after 18 hrs by CLSI broth dilution method; assay type: functional; settings: ATCC 27853, 18 h; how it was run: as §3
Pichia kudriavzevii = assay: Antifungal activity against Candida krusei ATCC 6258 assessed as decrease in fungal cell growth at 0.78 to 12.5 mg/L incubated for 24 hrs by CLSI broth dilution method; assay type: functional; settings: ATCC 6258, 24 h
How it was run: (§5)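 Yeast broth dilution in RPMI 1640 with 2% glucose, compounds in DMSO. Yeasts pre-grown on Sabouraud dextrose agar. Growth read after 35 °C, 24 h.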

Enterococcus faecium [11] = assay: Antibacterial activity against Enterococcus faecium ATCC 6057 assessed as diameter of zone inhibition measured after 18 hrs by CLSI disc diffusion method; assay type: functional; how it was run: as §2
Burkholderia cepacia [12] = assay: Antibacterial activity against Burkholderia cepacia ATCC 25416 measured after 18 hrs by CLSI broth dilution method; assay type: functional; settings: ATCC 25416, 18 h; how it was run: as §3
Enterococcus faecalis = assay: Antibacterial activity against Enterococcus faecalis ATCC 29212 assessed as diameter of zone inhibition measured after 18 hrs by CLSI disc diffusion method; assay type: functional; how it was run: as §2
Candida parapsilosis = assay: Antifungal activity against Candida parapsilosis ATCC 22019 assessed as diameter of zone inhibition incubated for 24 hrs by CLSI disc diffusion method; assay type: functional; how it was run: as §4
Acinetobacter baumannii [13] = assay: Antibacterial activity against Acinetobacter baumannii ATCC 19606 assessed as fold reduction of MIC in presence of efflux pump inhibitor PAbetaN incubated for 18 hrs by broth microdilution method; assay type: functional; how it was run: as §1
[14] = system: Stenotrophomonas maltophilia; assay: Antibacterial activity against Stenotrophomonas maltophilia ATCC 13637 measured after 18 hrs by CLSI broth dilution method; assay type: functional; settings: ATCC 13637, 18 h; how it was run: as §3
Pseudomonas aeruginosa [15] = assay: Antibacterial activity against Pseudomonas aeruginosa ATCC 27853 assessed as diameter of zone inhibition measured after 18 hrs by CLSI disc diffusion method; assay type: functional, organism-based; how it was run: as §2
[16] = system: Bordetella bronchiseptica; assay: Antibacterial activity against Bordetella bronchiseptica ATCC 4617 assessed as diameter of zone inhibition measured after 18 hrs by CLSI disc diffusion method; assay type: functional; how it was run: as §2
Candida albicans [17] = assay: Antifungal activity against Candida albicans ATCC 90028 assessed as diameter of zone inhibition incubated for 24 hrs by CLSI disc diffusion method; assay type: functional; how it was run: as §4
Enterobacter cloacae = assay: Antibacterial activity against Enterobacter cloacae DSM 6234 assessed as diameter of zone inhibition measured after 18 hrs by CLSI disc diffusion method; assay type: functional; how it was run: as §2
[18] = system: Meyerozyma guilliermondii; assay: Antifungal activity against Candida guilliermondii IBA 155 assessed as diameter of zone inhibition incubated for 24 hrs by CLSI disc diffusion method; assay type: functional; how it was run: as §4
[19] = system: Bordetella bronchiseptica; assay: Antibacterial activity against Bordetella bronchiseptica ATCC 4617 measured after 18 hrs by CLSI broth dilution method; assay type: functional; settings: ATCC 4617, 18 h; how it was run: as §3
Serratia marcescens = assay: Antibacterial activity against Serratia marcescens ATCC 13880 assessed as fold reduction of MIC in presence of efflux pump inhibitor PAbetaN incubated for 18 hrs by broth microdilution method; assay type: functional; how it was run: as §1
Staphylococcus aureus [20] = assay: Antibacterial activity against Staphylococcus aureus ATCC 6538P measured after 18 hrs by CLSI broth dilution method; assay type: functional; how it was run: as §3
Acinetobacter baumannii [21] = assay: Antibacterial activity against Acinetobacter baumannii ATCC 19606 measured after 18 hrs by CLSI broth dilution method; assay type: functional; settings: ATCC 19606, 18 h; how it was run: as §3
Klebsiella pneumoniae [22] = settings: ATCC 13883
Candida albicans [23] = assay: Antifungal activity against Candida albicans ATCC 90028 assessed as decrease in fungal cell growth at 0.78 to 12.5 mg/L incubated for 24 hrs by CLSI broth dilution method; assay type: functional; settings: ATCC 90028, 24 h; how it was run: as §5
Escherichia coli [24] = assay: Antibacterial activity against Escherichia coli ATCC 25922 measured after 18 hrs by CLSI broth dilution method; assay type: functional; settings: ATCC 25922, 18 h; how it was run: as §3
Klebsiella pneumoniae [25] = assay: Antibacterial activity against Klebsiella pneumoniae ATCC 13883 measured after 18 hrs by CLSI broth dilution method; assay type: functional; settings: ATCC 13883, 18 h; how it was run: as §3

Compound | fold change (FC) (Pseudomonas aeruginosa [1]) | diameter of the inhibition zone (DIZ) (Escherichia coli [2]) | diameter of the inhibition zone (DIZ) (Staphylococcus aureus [3]) | diameter of the inhibition zone (DIZ) (Acinetobacter baumannii [4]) | diameter of the inhibition zone (DIZ) (Burkholderia cepacia [5]) | fold change (FC) (Escherichia coli [6]) | diameter of the inhibition zone (DIZ) [7] [mm] | fold change (FC) (Klebsiella pneumoniae [8]) | fold change (FC) (Proteus mirabilis) | MIC (Enterococcus faecium [9]) [µg/mL] | diameter of the inhibition zone (DIZ) (Saccharomyces cerevisiae) | diameter of the inhibition zone (DIZ) (Candida tropicalis) | MIC (Pseudomonas aeruginosa [10]) [µg/mL] | MIC (Pichia kudriavzevii) [µg/mL] | diameter of the inhibition zone (DIZ) (Enterococcus faecium [11]) | MIC (Burkholderia cepacia [12]) [µg/mL] | diameter of the inhibition zone (DIZ) (Enterococcus faecalis) | diameter of the inhibition zone (DIZ) (Candida parapsilosis) | fold change (FC) (Acinetobacter baumannii [13]) | MIC [14] [µg/mL] | also measured
C[Si]1(C)OB(O)c2ccccc21 | 8 | inactive | inactive | inactive | inactive | 4 | 28 | 2 | 0 | 200 (≈ 1120 µM) | 36 mm | inactive | > 200 | 25 (≈ 140 µM) | inactive | 200 (≈ 1120 µM) | inactive | 11 mm | 4 | > 200 | diameter of the inhibition zone (DIZ) (Pseudomonas aeruginosa [15]): inactive; diameter of the inhibition zone (DIZ) [16]: inactive; diameter of the inhibition zone (DIZ) (Candida albicans [17]): inactive; diameter of the inhibition zone (DIZ) (Enterobacter cloacae): inactive; diameter of the inhibition zone (DIZ) [18]: 12 mm; MIC [19]: > 200 µg/mL; fold change (FC) (Serratia marcescens): 0; MIC (Staphylococcus aureus [20]): 200 µg/mL (≈ 1120 µM); MIC (Acinetobacter baumannii [21]): > 200 µg/mL; DIZ (Klebsiella pneumoniae [22]): inactive; MIC (Candida albicans [23]): 100 µg/mL (≈ 562 µM); MIC (Escherichia coli [24]): > 200 µg/mL; MIC (Klebsiella pneumoniae [25]): > 200 µg/mL
C[Si]1(C)OB(O)c2c(F)c3c(c(F)c21)B(O)OC3 | 8 | inactive | 30 mm | 15 mm | 23 mm | 8 | 35 | 16 | 4 | 25 (≈ 92.6 µM) | inactive | inactive | > 400 | > 400 | 28 mm | 50 (≈ 185 µM) | 28 mm | inactive | 8 | 50 (≈ 185 µM) | diameter of the inhibition zone (DIZ) (Pseudomonas aeruginosa [15]): inactive; diameter of the inhibition zone (DIZ) [16]: inactive; diameter of the inhibition zone (DIZ) (Candida albicans [17]): inactive; diameter of the inhibition zone (DIZ) (Enterobacter cloacae): 17 mm; diameter of the inhibition zone (DIZ) [18]: inactive; MIC [19]: 100 µg/mL (≈ 371 µM); fold change (FC) (Serratia marcescens): 16; MIC (Staphylococcus aureus [20]): 6.25 µg/mL (≈ 23.2 µM); MIC (Acinetobacter baumannii [21]): 400 µg/mL (≈ 1480 µM); DIZ (Klebsiella pneumoniae [22]): inactive; MIC (Candida albicans [23]): > 400 µg/mL; MIC (Escherichia coli [24]): 200 µg/mL (≈ 741 µM); MIC (Klebsiella pneumoniae [25]): 200 µg/mL (≈ 741 µM)
C[Si]1(C)OB(O)c2cc(B(O)O)cc(F)c21 | 2 | inactive | 18 mm | inactive | inactive | 8 | 29 | 8 | 4 | 200 (≈ 834 µM) | inactive | inactive | > 400 | 50 (≈ 208 µM) | 11 mm | > 400 | 12 mm | inactive | 4 | > 400 | diameter of the inhibition zone (DIZ) (Pseudomonas aeruginosa [15]): inactive; diameter of the inhibition zone (DIZ) [16]: inactive; diameter of the inhibition zone (DIZ) (Candida albicans [17]): inactive; diameter of the inhibition zone (DIZ) (Enterobacter cloacae): inactive; diameter of the inhibition zone (DIZ) [18]: inactive; MIC [19]: > 400 µg/mL; fold change (FC) (Serratia marcescens): 2; MIC (Staphylococcus aureus [20]): 50 µg/mL (≈ 208 µM); MIC (Acinetobacter baumannii [21]): > 400 µg/mL; DIZ (Klebsiella pneumoniae [22]): inactive; MIC (Candida albicans [23]): 400 µg/mL (≈ 1670 µM); MIC (Escherichia coli [24]): > 400 µg/mL; MIC (Klebsiella pneumoniae [25]): > 400 µg/mL
